Redox H2O2 prof = compounds producing H2O2 with reducing agent – biochemical, NIH compound library profiling, artefact control for MLSCN library redox annotation, primary screen; actives 0.03% (n = 200,000); activation, % at 10 µM; DTT-dependent redox cycling H2O2, phenol red/HRP absorbance; 100% = 100 µM peroxide control, 0% = buffer;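 active = activation of at least 50% relative to the plate's high and low controls in the primary single-dose screen; inactive = activation below 50%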;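 note: compound incubated with DTT at 0.8 mM final as the reducing agent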
G6PDH CS = counter-screen for G6PDH assay hits: L. mesenteroides G6PDH inhibition | actives 0.12% (n = 200,000) | inhibition, % at 5 µM | Purified L. mesenteroides G6PDH, diaphorase/resazurin coupled fluorescence, 45 min; in the data active = inhibition above about 50%
PMI act hi M6P = PMI (human) activation, high substrate; coupled PMI enzyme assay, resazurin fluorescence, 20 min; stronger effect = higher value; 1 = untreated enzyme, 0 = substrate-free blank; activation factor at 20 µM; actives 0.34% (n = 190,000); AID 1216;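 active = activation factor of 2 or more at 20 µM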
Target sequence (P34949 whole entry, looked up): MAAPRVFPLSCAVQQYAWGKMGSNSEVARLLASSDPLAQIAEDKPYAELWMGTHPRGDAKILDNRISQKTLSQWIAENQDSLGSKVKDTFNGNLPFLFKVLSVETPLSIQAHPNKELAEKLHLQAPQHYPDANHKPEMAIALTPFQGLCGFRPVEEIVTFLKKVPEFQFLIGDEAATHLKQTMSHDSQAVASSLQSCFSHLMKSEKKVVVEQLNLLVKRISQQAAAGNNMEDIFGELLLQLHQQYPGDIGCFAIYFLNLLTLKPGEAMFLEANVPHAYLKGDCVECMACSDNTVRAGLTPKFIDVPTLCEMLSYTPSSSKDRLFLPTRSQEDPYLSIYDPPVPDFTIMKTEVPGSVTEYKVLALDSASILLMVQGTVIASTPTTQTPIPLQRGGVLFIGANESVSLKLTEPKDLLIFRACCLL
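Test system: human phosphomannose isomerase with PGI, G6PDH, diaphorase coupling enzymes; Amount: PMI at 15 ng/mL final; Reagent: Mannose-6-phosphate 1.0 mM (near-saturating) plus 0.22 mM NADP+; Timing: 20 min, room temperature; Technique: resorufin fluorescence at Ex 544/Em 590 nm; Dosing: 20 µM single dose.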
p97 inhibitor = human p97 ATPase inhibition | P55072 | recombinant p97 ATPase, Kinase-Glo ATP luminescence, 3 h | inhibition, % at 8 µM | actives 0.42% (n = 220,000) | AID 1481; in the data active = inhibition above about 15%;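 note: 0% = DMSO vehicle and 100% = wells lacking enzyme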
PMI activator = increases human mannose-6-phosphate isomerase activity | P34949 | purified human PMI, coupled resazurin fluorescence, 20 min; stronger effect = higher value; 1 = vehicle control, 0 substrate-free wells | activation factor at 20 µM | actives 0.005% (n = 190,000);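 active = activation factor of 2 or more at 20 µM, relative to plate controls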
Tb hexokinase = blocks Trypanosoma brucei hexokinase 1 activity. recombinant TbHK1, G6PDH-coupled NADH A340. inhibition, % at 10 µM. actives 0.11% (n = 220,000). AID 1430;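 active = inhibition of 50% or more in the single-dose primary screen; inactive = inhibition below 50%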
Numbers without * were called inactive; . = not tested or not shown. In the library only some 0.91% were active in any assay of this set; here they are far more common.

SMILES	Redox H2O2 prof	G6PDH CS	PMI act hi M6P	p97 inhibitor	PMI activator	Tb hexokinase
O=c1[nH]c(Nc2ccccc2)cc2ccccc12	-1.0	55.3*	0.5	8.3	0.9	-3.9
O=C(O)Cc1sc(Nc2ccccc2)nc1-c1ccc(Cl)cc1	-0.1	4.4	2.5*	-1.5	1.6	6.2
CC/C(=C/c1sc2ccc(C)cc2[n+]1CCCS(=O)(=O)[O-])SC	-0.1	2.5	2.7*	2.6	1.9	-15.3
COc1ccc(C(=O)N/N=C/C(C)c2ccccc2)cc1OC (stereo not given)	-4.1	0.3	1	15.6*	0.9	-3.0
C=CCN1C(=O)C(C)(C)Nc2ccccc21	2.4	-0.2	1	3.6	0.9	1.2
Cc1nc(C/C(=N\N)c2ccc(O)cc2O)cs1	-0.6	6.5	2.3*	5.5	1.6	-7.2
O=C(O)c1ccc(-c2nc(-c3ccccc3)c(-c3cccs3)[nH]2)cc1	.	.	.	6.0	.	-37.2
Nc1c(C(=O)O)ccc2c1C(=O)c1ccccc1C2=O	0.6	0.5	0.8	3.4	1	-3.0
CCn1c(=O)c2cc(C(=O)NC(C)C)sc2c2ccccc21	.	.	.	14.5*	.	-28.1
CCOc1cc(/C=N/Nc2cccc(C(=O)O)c2)ccc1OCC(=O)N1CCCCC1	-0.2	2.0	2.3*	1.2	1.7	-11.0
CN(C)c1ccc(P(=O)(OCc2ccccc2)C(O)c2ccc(Br)cc2)cc1 (stereo not given)	.	.	.	5.2	.	-5.9
O=C(NC1(O)C(=O)c2ccccc2C1=O)c1ccccc1	0.0	-19.1	0.9	9.0	0.9	2.6
Nc1nc(COc2ccccc2C=O)nc(Nc2ccccc2)n1	.	.	.	0.0	.	2.7
CCc1ccc(OC2=NS(=O)(=O)c3ccccc32)cc1	-0.1	-2.6	1.1	0.1	1.3	-1.3
O=C(N/N=C/c1cccs1)c1cc(-c2ccc3ccccc3c2)n[nH]1	1.6	-62.2	0.9	4.8	0.9	-14.7
CCN=C(N/N=C/c1ccc([N+](=O)[O-])cc1)SC	-3.2	3.4	2.1*	1.4	1.2	-20.4
O=C1NN(c2ccccc2)C(=O)/C1=C/c1cccs1	1.6	-0.6	1	8.0	1	-22.2
O=C(Nc1ccc(Cl)cc1)C1CC2CCCC(C1)C2=O (stereo not given)	-0.3	6.2	1.1	-4.0	1.1	0.1
CCC(C)[C@@H](N)C(=O)N/N=C/c1ccc2ncccc2c1 (stereo not given in full)	0.2	8.9	1.1	1.8	1.1	-9.4
CCn1nc(CC(=O)Nc2nnc(CC(=O)N3CCCC3)s2)c2ccccc2c1=O	-0.3	5.8	1.1	5.6	0.5	3.8
CC(C)C(C(=O)O)N1C(=O)/C(=C/c2cccn2C)SC1=S (stereo not given)	0.4	10.2	0.9	-1.3	0.9	7.6
COc1cccc(CN(CC2CCCO2)S(=O)(=O)c2ccc(S(=O)(=O)N(C)C)cc2)c1 (stereo not given)	0.0	11.4	0.8	14.7*	0.9	-4.2
O=C(Cn1cc([N+](=O)[O-])cn1)Nc1cccnc1	-1.3	7.2	1.1	2.4	1.2	-3.6
CC(C)C[C@@H]1NC(=O)[C@H](CO)NC(=O)c2cc([N+](=O)[O-])cc(I)c2OCC[C@@H](C(N)=O)NC1=O	0.3	11.4	1.2	-2.4	1.2	-8.7
Cn1cc(/C=N/Nc2ccccc2)c2ccccc21	-2.4	11.2	2.5*	-4.5	1.6	-1.4
SMILES	Redox H2O2 prof	G6PDH CS	PMI act hi M6P	p97 inhibitor	PMI activator	Tb hexokinase
O=C(CSc1ccccc1C(=O)O)c1ccc([N+](=O)[O-])cc1	0.5	3.5	2.2*	-1.9	1.9	-1.8
COc1cc(C(Nc2ccccn2)c2ccc3ccc(C)nc3c2O)cc(OC)c1O (stereo not given)	-1.3	60.6*	0.4	3.5	0.6	-3.8
COc1ccc(CCN(C)C(=O)C2CCN(Cc3ccc(C)cc3)CC2)cc1OC	-1.4	0.4	1.1	-2.0	1	1.8
COC(=O)C(CCSC)NS(=O)(=O)c1ccc(Cl)cc1 (stereo not given)	0.2	9.0	0.9	3.6	1	3.6
O=C(O)C1Nc2c(O)cccc2C2C=CCC12 (stereo not given)	1.0	24.2	0.9	22.8*	0.6	6.0
Cc1ccc(S(=O)(=O)N(C)c2ccccc2C(=O)NC2CCCC2)cc1	-0.7	7.6	1	2.5	1	37.2
C/C(=N\NC=O)c1ccncc1	0.4	2.9	1	0.8	1.1	-5.4
OCCN1CCN(CC(O)C(F)(F)F)CC1 (stereo not given)	-0.1	10.6	1	3.0	1.1	1.8
C/C(=N/Nc1ccc(F)cc1)c1ccc(Cl)s1	0.1	-12.5	2.3*	1.8	1.4	0.8
O=C(O)c1ccc(N/N=C/c2cccc(F)c2)cc1	0.5	-0.4	2.9*	-1.1	1.9	-20.6
O=C(C[n+]1cccc(CO)c1)Nc1nc2ccccc2s1	-0.4	4.7	0.9	3.4	1	-5.5
Oc1ccccc1/C=N/Nc1ncc(Br)cn1	-0.1	58.0*	0.8	2.3	0.8	-4.4
O=C(CN1CCN(CCN2C(=O)c3cccc4cccc(c34)C2=O)CC1)c1ccc(F)cc1	0.5	-41.8	1.6	-4.6	1.4	-23.9
CC(O)CC(C(=O)NNc1ccccc1)C(=O)NNc1ccccc1 (stereo not given)	-0.1	2.7	2.5*	-2.5	1.7	1.2
CC(=O)Nc1c(N)c2ccccc2oc1=O	1.3	3.3	1.1	4.1	1.1	-1.9
CS/C(=N\S(=O)(=O)c1ccccc1)c1ccccc1	0.8	2.2	2*	0.2	1.7	29.2
C/C(=N\Nc1cccc(Cl)c1)c1ccncc1	-1.8	0.3	2.3*	5.1	1.8	-11.4
Cc1cc(Br)ccc1NC(=O)CN1C(=O)C2C3CC(c4ccccc4)C(C3)C2C1=O (stereo not given)	1.9	6.5	0.8	-5.1	0.8	-2.2
O=C(NNc1ccccc1)C(CCO)C(=O)NNc1ccccc1	0.4	-0.3	2.4*	-0.4	1.8	-1.7
O=C(COC(=O)C1(c2cccc(F)c2)CCCC1)NCc1ccc2c(c1)OCO2	0.2	-1.7	1	-4.1	0.9	0.0
COc1ccc2[nH]c3c(=S)nc[nH]c3c2c1	-0.6	5.8	2.6*	-0.5	1.8	-14.2
CC1(C)CC(N2CCCC2)=CC(=[N+]2CCCCCC2)C1	0.1	13.1	0.8	0.3	0.4	-36.7
Cc1cc(SCC(=O)Nc2ccc(O)cc2)n2ncc(-c3ccccc3)c2n1	.	.	.	5.5	.	-16.3
CC1(C)Cc2nc3sc(C(=O)O)c(N)c3cc2CS1	-0.7	2.5	2.4*	-4.2	1.7	-0.1

Screening results as filed in PubChem.
